CendR NRP1 mod – NRP-1/CendR interaction modulation; O14786; FAM-RPARPAR peptide binding to NRP-1, fluorescence polarization; inhibition, % at 25 µM; actives 0.85% (n = 360,000); AID 602438;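 active = inhibition or corrected inhibition above about 18%, plus a signal ratio from 0.5 to 1.5, limit read from the data, passing the limit was not always enough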
HGIII-sPLA2 inh – Blocks human group III sPLA2 activity; Q9NZ20; QFRET BODIPY PC-A2 liposome hydrolysis, fluorescence; inhibition, % at 12.2 µM; actives 0.56% (n = 370,000); AID 743126;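 active = inhibition above mean plus 3 SD of compounds lying within the high and low control bounds, cut at about 19% in these data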;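 also: 0% = median of test compound wells and 100% = no enzyme DMSO wells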
Target sequence (Q9NZ20 whole entry, looked up): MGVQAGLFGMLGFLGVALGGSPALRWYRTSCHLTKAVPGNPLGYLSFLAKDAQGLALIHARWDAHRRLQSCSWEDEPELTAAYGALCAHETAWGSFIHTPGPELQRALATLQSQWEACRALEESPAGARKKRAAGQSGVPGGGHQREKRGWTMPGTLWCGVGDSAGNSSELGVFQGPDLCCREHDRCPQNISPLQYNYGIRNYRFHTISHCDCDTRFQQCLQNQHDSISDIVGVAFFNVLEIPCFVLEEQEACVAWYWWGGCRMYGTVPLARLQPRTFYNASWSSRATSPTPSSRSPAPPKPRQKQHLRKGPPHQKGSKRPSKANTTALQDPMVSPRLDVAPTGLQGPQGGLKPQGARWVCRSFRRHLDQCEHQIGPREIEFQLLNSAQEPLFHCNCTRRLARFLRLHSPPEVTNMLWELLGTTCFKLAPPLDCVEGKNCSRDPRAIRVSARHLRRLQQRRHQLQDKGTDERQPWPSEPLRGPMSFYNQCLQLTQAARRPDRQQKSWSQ
HTR2A ag – mouse HTR2A agonism via beta-arrestin recruitment | P35363 | CHO-K1 mHTR2A beta-arrestin complementation, luminescence; percent of 30 µM serotonin response | activation, % at 7.6 µM | actives 0.66% (n = 360,000);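 active = activation above a run cutoff, the mean activation of all tested compounds plus 3 SD, cut at about 14% in these data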;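 also: 0% = plate median of compound wells and 100% = 30 µM serotonin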
Arr AP2 block – inhibitors of human beta-arrestin and AP2 interaction. FITC-arrestin peptide / GST-AP2 beads, flow cytometry; AP2 beta2 appendage carries R879A mutation. inhibition, % at 10 µM. actives 0.31% (n = 340,000). AID 504490;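 active = inhibition above a set limit, near 3 SD of compounds lacking own fluorescence, cut at about 54% in these data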;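 also: plate controls were DMSO wells for no effect and 5 µM unlabelled arrestin peptide for full effect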
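system = GST-tagged AP2 beta2-adaptin appendage (R879A) on 4 µm glutathione beads | reagent = FITC-labelled arrestin peptide probe, 50 nM final | schedule = compound with beads 12 min RT, then probe 1 h RT | signal = HyperCyt-sampled flow cytometry, FL1 channel, ex 488/em 535 nm | read-out = percent response from loss of bead-bound FITC fluorescence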
M18AAP inhibitor – PfM18AAP enzyme inhibition. recombinant PfM18AAP, H-Glu-NHMec fluorogenic cleavage. inhibition, % at 7.35 µM. actives 1.2% (n = 290,000);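 active = inhibition above the campaign mean inhibition over all tested compounds plus 3 SD, cut at about 28% in these data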;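 also: 0% = plate median of test compound wells and 100% = 2 mM ZnCl2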
Lipid droplet – hepatic lipid droplet formation modulation. actives 0.4% (n = 240,000). inhibition, % at 6.5 µM. AML12 mouse hepatocytes, oleate lipid droplets, BODIPY imaging;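 active = lipid droplet intensity inhibited by at least 50%, with more than 500 cells counted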
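Assay system: AML12 mouse liver cells | Compound: 6.5 µM single-point dosing | Schedule: Overnight exposure | Technique: Fluorescence imaging, 20x objective, two fields per well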
Numbers without * were called inactive; ! = not confirmed by another sample. The list is not random: actives were taken first. Their share in the collection is about 3.3%.

For CC(C)C[C@H]1C(=O)N2CCC[C@H]2[C@]2(O)O[C@](NC(=O)[C@@H]3C=C4c5cccc6[nH]cc(c56)C[C@H]4N(C)C3)(C(C)C)C(=O)N12 the results were CendR NRP1 mod 46.3, HTR2A ag 48.9* and Arr AP2 block 21.3.
Screening CCN1CC=C(c2c[nH]c3ccccc23)CC1 returned CendR NRP1 mod 30.6*, HGIII-sPLA2 inh 11.4, HTR2A ag -5.4, Arr AP2 block -2.2 and M18AAP inhibitor 3.9.
`CC(=O)c1cccc(NC(=O)N2C[C@H]3C[C@@H](C2)c2cccc(=O)n2C3)c1` gave CendR NRP1 mod 14.2, HGIII-sPLA2 inh 15.3, HTR2A ag -4.0, Arr AP2 block 0.8, M18AAP inhibitor -4.3 and Lipid droplet 5.4.
For O=C1NC(=O)N(Cc2ccccc2)C(=O)/C1=C\C=C\c1ccco1 the results were CendR NRP1 mod -159.4, HGIII-sPLA2 inh -9.7, HTR2A ag 3.0, Arr AP2 block 6.7, M18AAP inhibitor 29.9* and Lipid droplet -0.8.
Screening CSc1ccc(CNC(C)C(O)c2ccccc2)cc1 (stereo unspecified) returned CendR NRP1 mod 1.2, HGIII-sPLA2 inh 1.8, HTR2A ag -6.6, Arr AP2 block 14.6, M18AAP inhibitor 1.3 and Lipid droplet -29.5.
`OC(c1cccc(Cl)c1)(c1cccc(Cl)c1)C1CN2CCC1CC2` (stereo unspecified) gave CendR NRP1 mod 40.4*, HGIII-sPLA2 inh 1.3, HTR2A ag -8.2, Arr AP2 block 0.7, M18AAP inhibitor 1.3 and Lipid droplet -44.8.
Screening CCN(CC)c1ccc(CN2CC=C(c3ccc(F)cc3)CC2)cc1 returned CendR NRP1 mod 19.6*, HGIII-sPLA2 inh 10.9, HTR2A ag -6.5, Arr AP2 block 7.0, M18AAP inhibitor 2.2 and Lipid droplet -1.2.
C=CCCC1(CC(C)C)C(=O)NC(=S)NC1=O was read as CendR NRP1 mod -5.9, HGIII-sPLA2 inh 17.6, HTR2A ag -1.9 and Arr AP2 block 0.1.
Screening Cc1c(NP(=O)(C(C)(C)C)C(C)(C)C)c(=O)n(-c2ccccc2)n1C returned CendR NRP1 mod 21.1*, HGIII-sPLA2 inh -1.5, HTR2A ag 3.4, Arr AP2 block -3.3, M18AAP inhibitor -2.0 and Lipid droplet 2.5.
Screening O=P(C(Cl)Cl)(N1CCCCC1)N1CCCCC1 returned CendR NRP1 mod 1.3, HGIII-sPLA2 inh 2.8, HTR2A ag -5.1, Arr AP2 block -4.4, M18AAP inhibitor 1.8 and Lipid droplet -2.6.
For CCc1ccc(N2C(=O)NC(=O)/C(=C\c3cccn3CCOc3ccc(C(C)C)cc3)C2=O)cc1 the results were CendR NRP1 mod 36.5*, HGIII-sPLA2 inh -1.0, HTR2A ag 0.1, Arr AP2 block 0.1, M18AAP inhibitor 2.6 and Lipid droplet 3.1.
For CC(NC(=O)OCc1ccccc1)P(=O)(Oc1ccccc1)Oc1ccccc1 (stereo unspecified) the results were HGIII-sPLA2 inh -11.5.
CCC(c1nnnn1C(C)(C)C)N1CCC2(CC1)C(=O)NCN2c1ccccc1 (stereo unspecified) was read as CendR NRP1 mod 30.2*, HGIII-sPLA2 inh -8.1 and HTR2A ag -1.2.
`CC1CCN(C(CC(=O)c2ccccc2)C(=O)c2ccccc2)CC1` (stereo unspecified) gave CendR NRP1 mod 6.7, HGIII-sPLA2 inh -12.4, HTR2A ag -6.3 and Arr AP2 block 1.9.
O=P1(NCCCl)OCCC(OO)N1CCCl (stereo unspecified) was read as CendR NRP1 mod 1.8, HGIII-sPLA2 inh 3.8 and HTR2A ag 5.3.
For CCc1ccc(CN2CCN(C(=O)Cc3ccccc3)CC2)cc1 the results were CendR NRP1 mod 4.9, HGIII-sPLA2 inh 0.1, HTR2A ag -0.2, Arr AP2 block 13.8, M18AAP inhibitor 3.7 and Lipid droplet -14.6.
Screening COC(=O)C1C=C2c3cccc4[nH]cc(c34)CC2N(C)C1 (stereo unspecified) returned M18AAP inhibitor 25.0 and Lipid droplet 7.9.
Screening COc1cc2c(cc1OC)-c1c(OC)c(OC)cc3c1[C@H](C2)N(C)CC3 returned CendR NRP1 mod 29.2*, HGIII-sPLA2 inh -8.5, HTR2A ag -3.6, Arr AP2 block 25.6, M18AAP inhibitor 4.5 and Lipid droplet 0.3.
`CC(=O)OC(C)(C)/C=C/C(=O)[C@](C)(O)C1[C@H](O)C[C@@]2(C)C3CC=C4C(C[C@H](O)C(=O)C4(C)C)[C@]3(C)C(=O)C[C@]12C` (stereo partly specified) gave CendR NRP1 mod 2.1, HTR2A ag 16.4* and Arr AP2 block 10.3.
`Cc1ccc(C(=O)NC(O)C(Cl)(Cl)Cl)cc1` (stereo unspecified) gave CendR NRP1 mod -6.5, HGIII-sPLA2 inh 14.8, HTR2A ag 7.4, Arr AP2 block 11.1, M18AAP inhibitor 2.0 and Lipid droplet -0.2.
CN1CC[C@@]2(C)c3cc(O)ccc3N(C)[C@@H]12 was read as CendR NRP1 mod 27.5*!, HGIII-sPLA2 inh 9.9, HTR2A ag -0.2 and Arr AP2 block 6.6.
For c1ccc(-c2ccc(CN3Cc4ccccc4-n4nncc4C3)cc2)cc1 the results were CendR NRP1 mod -5.5, HGIII-sPLA2 inh -6.9 and HTR2A ag -2.3.
Cc1c(C=C2C(=O)NC(=O)NC2=O)c(=O)n(-c2ccccc2)n1C was read as CendR NRP1 mod -20.4, HGIII-sPLA2 inh -1.6, HTR2A ag -1.3, Arr AP2 block 3.6, M18AAP inhibitor 0.1 and Lipid droplet -9.7.
Cc1ccc(-[n+]2c(Cc3nn(-c4ccccc4)c(C)[n+]3-c3ccc(C)cc3)nn(-c3ccccc3)c2C)cc1 was read as CendR NRP1 mod 26.8*, HGIII-sPLA2 inh -22.6 and HTR2A ag -2.7.
`Cc1c(P(=S)(c2ccccc2)c2ccccc2)[n+]2ccccc2n1C` gave CendR NRP1 mod 34.2*!, HGIII-sPLA2 inh -10.4, HTR2A ag -0.6, Arr AP2 block -3.2, M18AAP inhibitor 1.9 and Lipid droplet 22.8.
c1ccc2c(NC3=NCCS3)cccc2c1 was read as CendR NRP1 mod 26.5*, HGIII-sPLA2 inh 1.5, HTR2A ag 8.3, Arr AP2 block -1.8, M18AAP inhibitor 1.1 and Lipid droplet 9.6.
Screening O=C(NCCN1CCC2(CC1)C(=O)NCN2c1ccccc1)c1ccccc1F returned HGIII-sPLA2 inh 2.5.
`CSCCC(c1nnnn1C1CCCCC1)N1CCC2(CC1)C(=O)NCN2c1ccccc1` (stereo unspecified) gave CendR NRP1 mod 23.7*, HGIII-sPLA2 inh -0.1 and HTR2A ag -2.2.
`C=CCn1c(O)c(C(CC)=NCCC2=CCCCC2)c(=O)[nH]c1=O` gave CendR NRP1 mod 29.8*, HGIII-sPLA2 inh -6.5, HTR2A ag -1.4, Arr AP2 block -1.7 and M18AAP inhibitor -4.2.

Assay outcomes: PubChem, several laboratories
